From ChEMBL document CHEMBL3091404, “Isoquinoline derivatives as potent CRTH2 antagonists: design, synthesis and SAR” (Bioorg Med Chem, 2013)

What was measured:
[1] = target: T1, Prostaglandin D2 receptor 2 (Homo sapiens, UniProt Q9Y5Y4); assay: Antagonist activity at human CRTH2 transfected in human KB8 cells assessed as inhibition of PGD2-induced increase in intracellular Ca2+ by fluo-4AM dye-based assay; type: functional, cell-based
T1 sequence (Q9Y5Y4 whole entry): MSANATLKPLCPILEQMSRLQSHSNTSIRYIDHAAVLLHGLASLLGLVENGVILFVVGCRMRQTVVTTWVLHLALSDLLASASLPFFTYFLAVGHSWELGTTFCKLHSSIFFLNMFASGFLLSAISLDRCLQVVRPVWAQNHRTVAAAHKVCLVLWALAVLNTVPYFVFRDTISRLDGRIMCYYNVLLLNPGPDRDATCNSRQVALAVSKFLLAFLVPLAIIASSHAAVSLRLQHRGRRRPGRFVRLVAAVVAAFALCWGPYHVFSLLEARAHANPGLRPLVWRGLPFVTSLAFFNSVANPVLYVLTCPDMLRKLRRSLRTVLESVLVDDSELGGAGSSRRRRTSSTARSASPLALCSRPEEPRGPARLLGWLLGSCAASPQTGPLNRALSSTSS
Summary of the method: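 Cells loaded with 1 µM Fluo-4 AM for 30 min at 37 °C in the dark, washed, resuspended in HBSS with 10 mM HEPES pH 7.3 and 1 mM CaCl₂ (2 × 10⁵ cells/100 µl). Compound added with 100 nM PGD₂; [Ca²⁺]i rise read on FDSS6000. IC₅₀ from ten-point half-log concentration–response curves, mean of two or more independent experiments.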

[2] = Antagonist activity at CRTH2 in human TH2 cells assessed as inhibition of PGD2-induced chemotaxis after 1 hr by hemocytometry
[3] = target: T1, Prostaglandin D2 receptor 2; assay: Displacement of [3H]PGD2 from human CRTH2 transfected in CHO cells by liquid scintillation counting analysis; type: cell-based
Summary of the method: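 Transfected cells washed and suspended in HBSS with 10 mM HEPES pH 7.3 (2 × 10⁵ cells/100 µl), incubated with 5 nM ³H-PGD₂ for 60 min on ice. Vacuum filtration through GF/C glass fiber filters, four washes with ice-cold PBS containing 0.1% BSA. IC₅₀ from ten-point half-log concentration–response curves, mean of two or more independent experiments.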

IC50 [1]	IC50 [2]	IC50 [3]	Structure (SMILES)
270 nM			O=C(O)Cc1cnc(C(=O)c2ccc(NC(=O)C3CCCCC3)cc2)c2ccccc12
10 nM			O=C(O)Cc1cnc(C(=O)c2ccc(NC(=O)c3ccc4ccccc4c3)cc2)c2ccccc12
4.2 nM			O=C(O)Cc1cnc(C(=O)c2ccc(NC(=O)c3cc4ccccc4[nH]3)cc2)c2ccccc12
> 1000 nM			O=C(O)Cc1cnc(C(=O)c2ccc(NC(=O)c3ccncc3)cc2)c2ccccc12
9.7 nM			O=C(O)Cc1cnc(C(=O)c2ccc(NC(=O)c3cccc(Cl)c3)cc2)c2ccccc12
9.1 nM			O=C(O)Cc1cnc(C(=O)c2ccc(NC(=O)c3ccc(Cl)cc3)cc2)c2ccccc12
> 1000 nM			O=C(O)Cc1cnc(C(=O)c2ccc(NC(=O)c3ccccc3Cl)cc2)c2ccccc12
17 nM			COc1ccc(C(=O)Nc2ccc(C(=O)c3ncc(CC(=O)O)c4ccccc34)cc2)cc1
13 nM	23 nM		O=C(O)Cc1cnc(C(=O)c2ccc(NC(=O)c3ccc(Cl)c(Cl)c3)cc2)c2ccccc12
18 nM			O=C(O)Cc1cnc(C(=O)c2ccc(NC(=O)CCc3ccc(Cl)c(Cl)c3)cc2)c2ccccc12
43 nM			O=C(O)Cc1cnc(C(=O)c2ccc(NCc3ccc(Cl)c(Cl)c3)cc2)c2ccccc12
13 nM			O=C(O)Cc1cnc(C(=O)c2ccc(C(=O)Nc3ccc(Cl)c(Cl)c3)cc2)c2ccccc12
12 nM			O=C(O)Cc1cnc(C(=O)c2ccc(C(=O)NCCc3ccc(Cl)cc3)cc2)c2ccccc12
> 1000 nM			CC(C)(C(=O)O)c1cnc(C(=O)c2ccc(C(=O)NCCc3ccc(Cl)cc3)cc2)c2ccccc12
100 nM			O=C(O)COc1cnc(C(=O)c2ccc(C(=O)NCCc3ccc(Cl)cc3)cc2)c2ccccc12
5.2 nM		6.7 nM	O=C(O)Cc1cnc(C(=O)c2ccc(NC(=O)OCc3ccc(Cl)c(Cl)c3)cc2)c2ccccc12
38 nM		8.2 nM	O=C(O)Cc1cnc(C(=O)c2ccc(C(=O)Nc3ccc(Cl)cc3)cc2)c2ccccc12
18 nM		3.7 nM	O=C(O)Cc1cnc(C(=O)c2ccc(C(=O)NCCc3ccc(Cl)c(Cl)c3)cc2)c2ccccc12
130 nM		12 nM	O=C(O)Cc1cnc(C(=O)c2ccc(OCCc3ccc(Cl)cc3)cc2)c2ccccc12

IC50 [1]	IC50 [2]	IC50 [3]	Structure (SMILES)
85 nM		11 nM	O=C(O)Cc1cnc(C(=O)c2ccc(OCCCc3ccc(Cl)cc3)cc2)c2ccccc12
18 nM		5.2 nM	Cc1ccc(C(=O)Nc2ccc(C(=O)c3ncc(CC(=O)O)c4ccccc34)cc2)cc1
8.7 nM		11 nM	O=C(O)Cc1cnc(C(=O)c2ccc(NC(=O)c3ccc(OC(F)(F)F)cc3)cc2)c2ccccc12
> 1000 nM		7.8 nM	N#Cc1ccc(C(=O)Nc2ccc(C(=O)c3ncc(CC(=O)O)c4ccccc34)cc2)cc1
28 nM		9.9 nM	O=C(O)Cc1cnc(C(=O)c2ccc(NC(=O)c3ccc([N+](=O)[O-])cc3)cc2)c2ccccc12
13 nM		6.2 nM	CN(C)c1ccc(C(=O)Nc2ccc(C(=O)c3ncc(CC(=O)O)c4ccccc34)cc2)cc1
14 nM		18 nM	O=C(O)Cc1cnc(C(=O)c2ccc(NC(=O)c3ccc(-c4ccccc4)cc3)cc2)c2ccccc12
120 nM		14 nM	O=C(O)Cc1cnc(C(=O)c2ccc(NC(=O)c3ccc(Oc4ccccc4)cc3)cc2)c2ccccc12
30 nM		15 nM	O=C(O)Cc1cnc(C(=O)c2ccc(NC(=O)Cc3ccc(Cl)c(Cl)c3)cc2)c2ccccc12
36 nM		13 nM	O=C(O)Cc1cnc(C(=O)c2ccc(NC(=O)Nc3ccc(Cl)c(Cl)c3)cc2)c2ccccc12
220 nM		20 nM	O=C(O)Cc1cnc(C(=O)c2ccc(NC(=O)CC3CCCCC3)cc2)c2ccccc12
97 nM		21 nM	O=C(O)Cc1cnc(C(=O)c2ccc(NC(=O)CC34CC5CC(CC(C5)C3)C4)cc2)c2ccccc12
> 1000 nM		400 nM	O=C(O)Cc1cnc(C(=O)c2ccc(NC(=O)C3CCOCC3)cc2)c2ccccc12
350 nM		31 nM	O=C(O)Cc1cnc(C(=O)c2ccc(NC(=O)c3cccc4ccccc34)cc2)c2ccccc12
7.4 nM		3.8 nM	O=C(O)Cc1cnc(C(=O)c2ccc(NC(=O)c3cc4ccccc4o3)cc2)c2ccccc12
		48 nM	O=C(O)Cc1cnc(C(=O)c2ccc(NC(=O)c3ccccn3)cc2)c2ccccc12
> 1000 nM		322 nM	O=C(O)Cc1cnc(C(=O)c2ccc(NC(=O)c3cccnn3)cc2)c2ccccc12
> 1000 nM		67 nM	O=C(O)Cc1cnc(C(=O)c2ccc(NC(=O)c3cscn3)cc2)c2ccccc12
		50 nM	O=C(O)Cc1cnc(C(=O)c2ccc(NC(=O)C3CC3)cc2)c2ccccc12
